M5 PAM – human M5 muscarinic receptor positive allosteric modulators, primary screen, CHO-K1 cells, Fluo-8 calcium fluorescence | activation, % at 3 µM | Muscarinic acetylcholine receptor M5 (Homo sapiens), P08912 | actives 0.3% (n = 360,000) | AID 624038, 2012 | CHO-K1 hM5, ACh EC20 PAM; 0% = ACh EC20, 100% = ACh EC100;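 active means activation above the run cutoff, the mean activation of all test compounds plus 3 SD, cut at about 18% in these data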
Target sequence (P08912 whole entry, looked up): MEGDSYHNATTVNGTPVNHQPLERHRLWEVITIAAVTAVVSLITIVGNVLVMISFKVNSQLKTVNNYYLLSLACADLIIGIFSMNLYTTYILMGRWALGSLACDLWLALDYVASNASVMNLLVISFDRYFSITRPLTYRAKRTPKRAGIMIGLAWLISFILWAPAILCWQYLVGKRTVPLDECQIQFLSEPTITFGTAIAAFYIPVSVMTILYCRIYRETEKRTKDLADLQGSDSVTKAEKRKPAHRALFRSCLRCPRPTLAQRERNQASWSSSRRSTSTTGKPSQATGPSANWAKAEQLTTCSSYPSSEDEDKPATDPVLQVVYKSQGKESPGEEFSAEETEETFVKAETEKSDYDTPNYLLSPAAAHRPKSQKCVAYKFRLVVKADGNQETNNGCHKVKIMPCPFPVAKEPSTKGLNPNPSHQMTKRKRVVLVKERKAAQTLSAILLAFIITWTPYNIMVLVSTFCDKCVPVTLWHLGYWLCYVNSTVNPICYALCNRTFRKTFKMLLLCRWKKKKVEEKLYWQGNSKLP
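System: CHO-K1 cell line with stable human muscarinic M5 receptor expression | Also added: EC20 acetylcholine as agonist stimulus | Compound: One concentration, 3 µM final (nominal) | Timing: Fluo-8 loading 80 min at 37 °C plus 30 min room temperature | Measured by: Fluo-8 calcium dye fluorescence, kinetic read | Read-out basis: % activation, ACh-normalized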
M4 ag – human M4 muscarinic receptor agonists, primary screen, CHO-K1 cells, Fluo-8 calcium fluorescence | activation, % at 3 µM | Muscarinic acetylcholine receptor M4 (Homo sapiens), P08173 | CHO-K1 hM4/Gqi5; vehicle 0%, full acetylcholine response 100% | AID 624127, 2012 | actives 0.14% (n = 360,000);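 active means activation above the run mean over all test wells plus 3 SD, cut at about 32% in these data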;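 further: peak over basal fluorescence ratio per well then scaled between controls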
CHRM5 antagonist – human M5 muscarinic receptor antagonists, primary screen, CHO cells, Fluo-8 calcium fluorescence. Muscarinic acetylcholine receptor M5 (Homo sapiens), P08912. CHO-hM5 cells, ACh EC80. inhibition, % at 3 µM. actives 0.59% (n = 360,000). AID 624040, 2012;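 active means inhibition above a per-plate cutoff, the mean of that plate's test compounds plus 3 SD, cut at about 27% in these data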
M4 PAM – human M4 muscarinic receptor positive allosteric modulators, primary screen, CHO-K1 cells, Fluo-8 calcium fluorescence; Muscarinic acetylcholine receptor M4 (Homo sapiens), P08173; CHO-K1 hM4/Gqi5, ACh EC20; 0% = ACh EC20, 100% = maximal ACh; activation, % at 3 µM; actives 0.4% (n = 360,000); AID 624126, 2012;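 active means activation above its plate's cutoff, the mean activation of sample wells plus 3 SD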
CHRM4 antagonist – human M4 muscarinic receptor antagonists, primary screen, CHO cells, Fluo-8 calcium fluorescence | AID 624125, 2012 | inhibition, % at 3 µM | actives 0.73% (n = 360,000) | CHO-hM4 cells, ACh EC80 | Muscarinic acetylcholine receptor M4 (Homo sapiens), P08173;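 active means inhibition above its plate's cutoff, the mean inhibition of sample wells plus 3 SD, cut at about 27% in these data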
M5 ag – human M5 muscarinic receptor agonists, primary screen, CHO-K1 cells, Fluo-8 calcium fluorescence; Muscarinic acetylcholine receptor M5 (Homo sapiens), P08912; CHO-K1 hM5 cells; 0% DMSO wells, 100% maximal acetylcholine response; activation, % at 3 µM; actives 0.19% (n = 360,000); AID 624037, 2012;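 active means activation above the run's mean over test compounds plus 3 SD, cut at about 23% in these data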;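 further: signal is peak over basal fluorescence ratio across the kinetic read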
Numbers stand for hits; i = inactive. Compounds with a hit are over-represented: about 1.9% of the library has one in this group of screens.

SMILES	M5 PAM	M4 ag	CHRM5 antagonist	M4 PAM	CHRM4 antagonist	M5 ag
COc1ccc(CNC(=O)c2sc(=O)n(Cc3ccc(C)cc3)c2C)cc1OC	i	i	i	i	i	i
CCCCn1c(=NC(=O)c2ccco2)c(C(=O)OCC)cc2c(=O)n3cccc(C)c3nc21	22.1	i	i	i	i	i
Cc1cccc2c1N(CCCOc1ccc(C(C)(C)C)cc1)C(=O)C2=O	i	i	i	i	i	i
Cc1ccc(S(=O)(=O)N2C[C@@H](C)[C@]3(C2)[C@H](O)[C@H](OC(=O)NC2CCCC2)C[C@H]2C(=O)N(c4ccccc4)C(=O)[C@H]23)cc1	i	i	i	i	i	i
CCOC(=O)[C@]12CCC=C1N(Cc1cccc3ccccc13)C(=O)[C@H](CC(=O)N1CCSCC1)C2	i	i	i	i	i	i
Cc1ccc(S(=O)(=O)N2CCC(C(=O)NCCCN3CCCC3=O)CC2)cc1	i	i	i	i	i	i
O=C(C[n+]1cccc(/C=N/O)c1)NC(=O)Nc1ccccc1	i	i	i	i	i	i
COc1cccc(/C=C2\CCC(C3CCCC3)C2=O)c1 (stereo not given)	i	i	i	i	i	i
CC(C)=NNc1cnnc2ccc([N+](=O)[O-])cc12	i	i	i	i	i	i
CCn1cc([N+](=O)[O-])c(C(=O)N2N=C(c3cccc4ccccc34)CC2c2ccccc2O)n1 (stereo not given)	29	i	i	i	i	i
Cc1ccc(OCc2ccc(C(=O)NNC(=S)NCC3CCCO3)o2)c([N+](=O)[O-])c1 (stereo not given)	19	i	i	i	i	i
CN(C)c1ccc(-c2csc(C(O)c3ccc(F)cc3)n2)cc1 (stereo not given)	i	59.6	i	i	i	29.6
CC[C@H](C)[C@H]1CNC(=S)N1CC1CCN(CCCC2CCCC2)CC1	i	i	i	i	27	i
Cc1noc(C)c1COc1ccccc1C(=O)N1CCN(S(=O)(=O)c2ccc(C(C)C)cc2)CC1	i	i	i	i	i	i
CCCCCOc1ccc(Br)cc1CSC(=N)N	i	i	32	i	i	i
Cc1cc(C)c2cc(C#N)c(NCCCNC(=O)c3cccnc3)nc2c1	i	i	i	i	i	i
COc1ccc2c(c1)[C@H]1[C@H](CO2)[C@H](c2ccccc2)[C@]2(C)C(=O)Nc3ccc(C)cc3C(=O)N12	i	i	i	i	i	i
COc1ccc(NC(=O)/C(Cl)=C(/Cl)S(=O)Cc2ccccc2)cn1 (stereo not given)	i	i	42	i	36	i
CNC(=S)N1CCC(NC(=O)C(Cc2ccc(OC)cc2)NC(C)=O)CC1 (stereo not given)	i	i	i	i	i	i
COc1ccc2c(c1)C(=O)N1[C@H]3c4cc(C)ccc4OC[C@@H]3[C@H](c3ccccc3)[C@]1(C)C(=O)N2	i	i	i	i	34	i
CC(Oc1ccccc1)c1ccnn1S(=O)(=O)c1ccccc1 (stereo not given)	20	i	i	i	i	i
CC(C)NC(=O)c1ccc2c(=O)n(C3CCCC3)c(=S)[nH]c2c1	i	i	i	i	i	i
COc1ccc(C(=O)NCCNc2nc3cc(C)cc(C)c3cc2C#N)c(OC)c1	i	i	i	i	i	i
CC(OC(=O)Cc1n[nH]c(=O)c2ccccc12)C(=O)Nc1ccc(Cl)cn1 (stereo not given)	19	i	i	i	i	i
CC(=O)Nc1ccc2c(c1)CCc1ccccc1-2	i	i	i	i	i	i
SMILES	M5 PAM	M4 ag	CHRM5 antagonist	M4 PAM	CHRM4 antagonist	M5 ag
O=C(Nc1ccn(CCCN2CCN(Cc3ccc(F)cc3)CC2)c(=O)n1)OCc1ccccc1	i	i	i	i	i	i
CCOC(=O)c1c(NC(=O)CSc2nnc(-c3ccccc3)o2)sc(C(C)=O)c1C	i	i	i	15	i	i
COc1ccc(/C=C2\COc3ccccc3C2=O)cc1OC	i	i	i	i	i	i
O=C(c1ccc(-c2nc3ccccc3s2)o1)N1CCN(c2ccccc2O)CC1	i	i	33.9	i	i	i
COC(=O)c1c(C)[nH]c(C(=O)CN2C(=O)C3CC=CCC3C2=O)c1C (stereo not given)	i	i	i	26	i	i
CNc1ccc2c3c(cccc13)C(=O)N(C)C2=O	i	229	43	i	40	125
CCOC(=O)[C@]12CCCC=C1N(CCC1=CCCCC1)C(=O)[C@H](CC(=O)NCc1ccc(OC)c(OC)c1)C2	i	i	i	i	i	i
CCOC(=O)c1c(-c2ccc(OC)cc2)oc2c1C(OC(C)=O)CCC2 (stereo not given)	i	i	i	i	i	i
CC(Nc1ncnc2sccc12)c1ccccc1 (stereo not given)	i	i	33	i	i	i
CCCCCNC(=O)C(CCc1ccccc1)n1c(=O)c(-c2ccccc2)nc2ccccc21 (stereo not given)	i	i	i	i	30.9	i
c1ccc(-c2noc(C3CCC3)n2)nc1	18	i	i	i	i	i
CC(=O)Nc1sc2c(c1C(c1ccccc1Cl)N1CCN(CCO)CC1)CCCC2 (stereo not given)	i	i	65	i	i	i
O=[N+]([O-])c1ccc(S(=O)(=O)Nc2ccncc2)cc1	i	i	i	i	i	i
Cc1nc2sccn2c(=O)c1S(=O)(=O)N1CCN(c2ccccc2)CC1	i	i	i	i	61	i
CC(O)[C@H]1CNC(=O)C(=O)N1CCc1cccc(F)c1 (stereo not given in full)	i	i	i	i	i	i
CCOc1ccc2cc(S(=O)(=O)N3CCN(C)CC3)ccc2c1	i	i	i	15	i	i
CCOC(=O)c1sc(NC(=O)CSc2nc(C)cc(C)n2)c(C#N)c1C	i	i	i	i	i	i
CCOc1ccc2cc(S(=O)(=O)N3CCCCC3)ccc2c1	i	i	i	i	i	i
Cc1ccc(S(=O)(=O)N2CCC(=O)N([C@H](COCc3ccc(Cl)c(Cl)c3)Cc3ccccc3)CC2)cc1	i	i	i	i	i	i
CC1=C(C(=O)N(C)C)CC(CC(=O)NCc2cccs2)C(=O)N1CCC1=CCCCC1 (stereo not given)	i	i	i	i	i	i
CCN(CC)CCN(C(=O)c1ccc2ccccc2c1)c1nc2ccc(F)cc2s1	i	i	i	18	i	i
CC1(C(=O)NS(=O)(=O)c2ccccc2)CCN1C(=O)CCc1ccc(Cl)cc1Cl (stereo not given)	i	i	i	i	i	i

Screens from PubChem.
